From ChEMBL document CHEMBL1145930, “Synthesis and evaluation of nitroheterocyclic carbamate prodrugs for use with nitroreductase-mediated gene-directed enzyme prodrug therapy” (J Med Chem, 2003)
In brackets after ≈: the same amount, converted by molar mass.

Legend:
V79 [1] = assay: Ratio between V79 and V79-NTRpuro was determined; type: functional, Cricetulus griseus
Method in brief: (§1)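 Parental and stably NTR-transfected cells were tested in parallel by aerobic SRB growth inhibition (18 h exposure, readout 4–5 days later). The ratio is IC50(NTR-ve)/IC50(NTR+ve), calculated within each experiment. Selection drug was kept during passage but omitted during experiments: puromycin 15 µM for V79, 5 µM for EMT6; G418 300 µg/mL for SKOV3/WiDr.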

EMT6 [2] = assay: Inhibitory activity against EMT6 murine cell line; type: functional, cell-based; details: Mus musculus
Method in brief: (§2)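 Aerobic growth inhibition of log-phase cells (parental NTR-negative lines). Cultures seeded 24 h before an 18 h drug exposure; cell density read 4–5 days later by sulforhodamine B staining. IC50 is the concentration giving 50% growth inhibition versus same-plate controls. Mean ± SEM of up to five independent experiments.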

SK-OV-3 [3] = assay: Inhibitory activity was determined against SKOV3 cell line in human; type: functional, cell-based; method in brief: as §2
V79 [4] = assay: Inhibitory activity was determined against V79 cell line in chinese hamster; type: functional, cell-based; details: Cricetulus griseus; method in brief: as §2
WiDr [5] = assay: Ratio between WiDr and WiDr-NTRneo was determined; type: functional, Homo sapiens; method in brief: as §1
SK-OV-3 [6] = assay: Ratio between SKOV3 and SKOV3-NTR neo was determined; type: functional, Homo sapiens; method in brief: as §1
WiDr [7] = assay: Inhibitory activity was determined against WiDr cell line in human; type: functional, cell-based; method in brief: as §2
EMT6 [8] = assay: Ratio between EMT6 and EMT6-NTRpuro was determined; type: functional, Mus musculus; method in brief: as §1
[9] = Solubility in alpha-MEM culture medium; type: physicochemical
Method in brief: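 Solubility measured in α-MEM culture medium with 5% fetal calf serum, by HPLC analysis of the supernatant of a saturated solution.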

Mus musculus = assay: In vivo maximum tolerance dose in C3H mice by ip administration; type: functional
Method in brief: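 Male C3H mice (ca. 25 g), groups of six, given single ip doses in 10^(1/8)-fold increments. Vehicle DMSO at 1 μL/g for most compounds; CB1954 given in 10% DMA/40% PEG400/50% water at 10 μL/g. Animals observed daily for 60 days; any losing >15% body weight or becoming moribund were terminated.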

EMT6 [10] = assay: Inhibitory activity against EMT6 (mouse mammary carcinoma) murine cell line; type: functional, cell-based; method in brief: as §2
SK-OV-3 [11] = assay: Inhibitory activity against SKOV3 (human ovarian carcinoma) cell line in human; type: functional, cell-based; method in brief: as §2

| SMILES | Ratio (V79 [1]) | IC50 (EMT6 [2]) | IC50 (SK-OV-3 [3]) | IC50 (V79 [4]) | Ratio (WiDr [5]) | Ratio (SK-OV-3 [6]) | IC50 (WiDr [7]) | Ratio (EMT6 [8]) | solubility [9] | MTD (Mus musculus) | IC50 (EMT6 [10]) | IC50 (SK-OV-3 [11]) |
| --- | --- | --- | --- | --- | --- | --- | --- | --- | --- | --- | --- | --- |
| CCOC(=O)c1cc(COC(=O)Nc2cc3c(c4ccccc24)C(C(=O)c2cc4cc(OC)c(OC)c(OC)c4[nH]2)CN3CCl)c([N+](=O)[O-])n1C (centres undefined) | 2 | 28 µM | 97 µM | 24 µM | 13 | 9.6 | 94 µM | 12 |  |  |  |  |
| COc1cc2cc(C(=O)C3CN(CCl)c4cc(NC(=O)OCc5ccn(C)c5[N+](=O)[O-])c5ccccc5c43)[nH]c2c(OC)c1OC (centres undefined) | 1.5 | 64 µM | 116 µM | 62 µM | 1.8 | 0.5 | 219 µM | 1.3 | 18 µM (≈ 11.7 µg/mL) |  |  |  |
| COc1cc2cc(C(=O)C3CN(CCl)c4cc(NC(=O)OCc5cnc([N+](=O)[O-])n5C)c5ccccc5c43)[nH]c2c(OC)c1OC (centres undefined) | 14.7 | 19.6 µM | 75 µM | 24 µM | 40 | 21 | 75 µM | 62 | 17 µM (≈ 11 µg/mL) | >1000 µM |  |  |
| COc1cc2cc(C(=O)C3CN(CCl)c4cc(NC(=O)OCc5ccc([N+](=O)[O-])n5C)c5ccccc5c43)[nH]c2c(OC)c1OC (centres undefined) | 1 | 49 µM | 265 µM | 53 µM | 2.5 | 1.3 | 182 µM | 1.2 | 9 µM (≈ 5.83 µg/mL) |  |  |  |
| COc1cc2cc(C(=O)C3CN(CCl)c4cc(NC(=O)OCc5ncc([N+](=O)[O-])n5CCO)c5ccccc5c43)[nH]c2c(OC)c1OC (centres undefined) | 1.2 | 129 µM | 378 µM | 94 µM | 12.4 | 26 | 427 µM | 11 | 20 µM (≈ 13.6 µg/mL) |  |  |  |
| NC(=O)c1cc(N(CCBr)CCBr)c([N+](=O)[O-])cc1[N+](=O)[O-] | 302 | 54 µM | 58 µM |  | 174 | 211 |  | 1380 | 40 µM (≈ 17.6 µg/mL) |  |  |  |
| COc1cc2cc(C(=O)C3CN(CCl)c4cc(NC(=O)OCc5cnn(C)c5[N+](=O)[O-])c5ccccc5c43)[nH]c2c(OC)c1OC (centres undefined) | 37 | 39 µM | 0.032 µM | 41 µM | 13.5 | 30.3 | 0.0113 µM | 87 | 8 µM (≈ 5.19 µg/mL) |  |  |  |
| COc1cc2cc(C(=O)C3CN(CCl)c4cc(NC(=O)OCc5ccc([N+](=O)[O-])o5)c5ccccc5c43)[nH]c2c(OC)c1OC (centres undefined) | 1.1 | 18 µM | 76 µM | 20 µM | 1.9 | 1.2 | 89 µM | 1.2 | 11 µM (≈ 6.99 µg/mL) |  |  |  |
| COc1cc2cc(C(=O)C3CN(CCl)c4cc(NC(=O)OCc5ccc([N+](=O)[O-])s5)c5ccccc5c43)[nH]c2c(OC)c1OC (centres undefined) | 3.1 | 0.0043 µM | 0.0106 µM | 0.0035 µM | 13.5 | 7 | 0.018 µM | 16 | 4 µM (≈ 2.6 µg/mL) |  |  |  |
| COc1cc2cc(C(=O)C3CN(CCl)c4cc(NC(=O)OCc5ncn(C)c5[N+](=O)[O-])c5ccccc5c43)[nH]c2c(OC)c1OC (centres undefined) | 1.4 | 63 µM | 61 µM | 44 µM | 3.4 | 5.6 | 0.024 µM | 6.5 | 5.5 µM (≈ 3.57 µg/mL) |  |  |  |
| CCOC(=O)c1cc([N+](=O)[O-])c(COC(=O)Nc2cc3c(c4ccccc24)C(C(=O)c2cc4cc(OC)c(OC)c(OC)c4[nH]2)CN3CCl)n1C (centres undefined) | 1.8 |  | 98 µM | 52 µM | 1.3 | 0.8 | 223 µM |  | 21 µM (≈ 15.1 µg/mL) |  |  |  |
| COc1cc2cc(C(=O)C3CN(CCl)c4cc(NC(=O)OCc5ncc([N+](=O)[O-])n5C)c5ccccc5c43)[nH]c2c(OC)c1OC (centres undefined) | 10 | 78 µM | 146 µM | 68 µM | 100 | 50 | 230 µM | 71 | 8 µM (≈ 5.19 µg/mL) | >1000 µM |  |  |
| COc1cc2cc(C(=O)C3CN(CCl)c4cc(NC(=O)OCc5c([N+](=O)[O-])ccn5C)c5ccccc5c43)[nH]c2c(OC)c1OC (centres undefined) | 0.9 | 15 µM | 0.025 µM | 0.006 µM | 1.4 | 0.7 | 0.028 µM | 1.5 | 8.4 µM (≈ 5.44 µg/mL) |  |  |  |
| COc1cc2cc(C(=O)C3CN(CCl)c4cc(NC(=O)OCc5c([N+](=O)[O-])ncn5C)c5ccccc5c43)[nH]c2c(OC)c1OC (centres undefined) | 1.2 | 73 µM | 185 µM | 55 µM | 2.8 | 4.8 | 201 µM | 2.1 | 13 µM (≈ 8.44 µg/mL) |  |  |  |
| COc1cc2cc(C(=O)N3CC(CCl)c4c3cc(N)c3ccccc43)[nH]c2c(OC)c1OC (centres undefined) | 0.9 | 0.00037 µM | 0.0011 µM | 0.00033 µM | 0.9 | 0.55 | 0.0016 µM | 2 | 197 µM (≈ 91.8 µg/mL) |  |  |  |
| NC(=O)c1cc(N2CC2)c([N+](=O)[O-])cc1[N+](=O)[O-] [TRETAZICAR] | 2090 |  |  |  | 51 | 317 |  | 930 | 1600 µM (≈ 403 µg/mL) |  | 71 µM | 174 µM |
